# Test results taken from ChEMBL document CHEMBL1123901, “Inhibition of delayed hypersensitivity reactions by cinnamyl 1-thioglycosides” (J Med Chem, 1987).
# pIC50: −log10 of the molar value.
# Experiments:
# Format in all cases: functional
# Cavia porcellus [1] = organism: Cavia porcellus; assay: Effect on guinea pig T cell proliferation was tested by measuring the incorporation of [3H]-thymidine uptake at the concentration of 0 uM
# Summary of the method: (§1)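 Strain 2 female guinea pigs were immunized with 100 μg OVA in CFA split over the footpads. At day 14 they received mineral oil ip, and the exudate was collected 4 days later. T cells were enriched on nylon wool. 2×10^5 cells per well were cultured with 10% irradiated (2100 rads) exudate cells, OVA (10 μg/mL) and compound, for 72 h at 37 °C in 5% CO2. [3H]thymidine (1 μCi) was added 18-24 h before harvest. Triplicate wells; mean Δcpm ± SD.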
# Cavia porcellus [2] = organism: Cavia porcellus; assay: Effect on guinea pig T cell proliferation was tested by measuring the incorporation of [3H]thymidine uptake at the concentration of 10 uM; summary of the method: as §1
# Cavia porcellus [3] = organism: Cavia porcellus; assay: Effect on guinea pig T cell proliferation was tested by measuring the incorporation of [3H]-thymidine uptake at the concentration of 100 uM; summary of the method: as §1
# Cavia porcellus [4] = organism: Cavia porcellus; assay: Effect on guinea pig T cell proliferation was tested by measuring the incorporation of [3H]thymidine uptake at the concentration of 1000 uM; summary of the method: as §1
# Cavia porcellus [5] = organism: Cavia porcellus; assay: Effect on guinea pig T cell proliferation was tested by measuring the incorporation of [3H]thymidine uptake at the concentration of 500 uM; summary of the method: as §1
# Cavia porcellus [6] = organism: Cavia porcellus; assay: Effect on guinea pig T cell proliferation was tested by measuring the incorporation of [3H]thymidine uptake at the concentration of 750 uM; summary of the method: as §1
# Cavia porcellus [7] = organism: Cavia porcellus; assay: Effect on guinea pig T cell proliferation was tested by measuring the incorporation of [3H]thymidine uptake at the concentration of 250 uM; summary of the method: as §1
# Cavia porcellus [8] = organism: Cavia porcellus; assay: [3H]-Thymidine uptake was determined by liquid scintillation spectroscopy in ovalbumin (OVA) pulsed compound 2 treated Macrophages
# Summary of the method: (§2)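 Guinea pig PELs and irradiated (2100 rads) exudate macrophages were each preincubated with compound (1 mM or 500 μM, depending on agent) for 18 h at 37 °C, then washed. Macrophages were pulsed with OVA 100 μg/mL for 1 h at 37 °C and washed. Cells were viability-adjusted by trypan blue and mixed, with or without OVA 10 μg/mL. Culture ran 72 h at 37 °C with [3H]thymidine read by scintillation, as mean Δcpm × 10^-3.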
# Cavia porcellus [9] = organism: Cavia porcellus; assay: [3H]thymidine uptake was determined by liquid scintillation spectroscopy in ovalbumin pulsed Macrophages
# Summary of the method: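 Pretreatment protocol. Strain 2 female guinea pigs immunized with OVA in CFA (100 μg OVA; 0.1 mL/foot); mineral oil given ip at day 14, peritoneal exudate collected 4 days later. Nylon-wool-enriched T cells (PELs) and irradiated (2100 rads) exudate macrophages each incubated with sugar derivative 18 h at 37 °C, then washed. Macrophages pulsed with OVA 100 μg/mL for 1 h at 37 °C and washed. Viability adjusted by trypan blue; populations mixed and cultured 72 h at 37 °C. [3H]thymidine (1 μCi) added 18-24 h before harvest; read by liquid scintillation as mean Δcpm ×10^-3.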
# Cavia porcellus [10] = organism: Cavia porcellus; assay: Inhibitory activity against [3H]thymidine uptake by cinnamyl 1-thioglycosides using guinea pig T cell proliferation assay
# Cavia porcellus [11] = organism: Cavia porcellus; assay: [3H]thymidine uptake was determined by liquid scintillation spectroscopy in 2 pretreated OVA pulsed Macrophages plus OVA (10 ug/mL) pretreated with 500 uM 2 at 37 degree C for 18 h; summary of the method: as §2
# Cavia porcellus [12] = organism: Cavia porcellus; assay: [3H]thymidine uptake was determined by liquid scintillation spectroscopy in 3 treated Macrophages plus OVA (10 ug/mL); summary of the method: as §2
# Cavia porcellus [13] = organism: Cavia porcellus; assay: [3H]thymidine uptake was determined by liquid scintillation spectroscopy in Macrophages; summary of the method: as §2
# Cavia porcellus [14] = organism: Cavia porcellus; assay: [3H]thymidine uptake was determined by liquid scintillation spectroscopy in Macrophages pretreated with 500 uM 2 at 37 degree C for 18 h; summary of the method: as §2
# Cavia porcellus [15] = organism: Cavia porcellus; assay: [3H]thymidine uptake was determined by liquid scintillation spectroscopy in OVA pulsed Macrophages pretreated with 500 uM 2 at 37 degree C for 18 h; summary of the method: as §2
# Cavia porcellus [16] = organism: Cavia porcellus; assay: [3H]-Thymidine uptake was determined by liquid scintillation spectroscopy in OVA pulsed compound 2 pretreated Macrophages pretreated with 500 uM 2 at 37 degree C for 18 h; summary of the method: as §2
# Cavia porcellus [17] = organism: Cavia porcellus; assay: [3H]-Thymidine uptake was determined by liquid scintillation spectroscopy in compound 2 pretreated Macrophages plus OVA (ug/mL) pretreated with 500 uM 2 at 37 degree C for 18 h; summary of the method: as §2
# Cavia porcellus [18] = organism: Cavia porcellus; assay: [3H]thymidine uptake was determined by liquid scintillation spectroscopy in compound 2 treated Macrophages; summary of the method: as §2
# Cavia porcellus [19] = organism: Cavia porcellus; assay: [3H]thymidine uptake was determined by liquid scintillation spectroscopy in compound 2 treated Macrophages pretreated with 500 uM 2 at 37 degree C for 18 h; summary of the method: as §2
# Mus musculus [20] = assay: Compound was administered intraperitoneally to mice before increase in foot-pad thickness at a dose of 10 mg/kg; settings: route intraperitoneal
# Summary of the method: (§3)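 DTH in A/J female mice (20-23 g): cyclophosphamide 200 mg/kg sc, then iv sensitization with 10^8 washed SRBC 3 days later. On day 6 after sensitization, one hind footpad challenged with 10^8 SRBC in 20 μL, the other given saline. Dosing ip or po to overnight-fasted mice 20 min before challenge. Swelling read at 24 and 48 h as antigen minus saline footpad (mm × 10), by constant-pressure caliper.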
# Mus musculus [21] = assay: Compound was administered intraperitoneally to mice before increase in foot-pad thickness at a dose of 3 mg/kg; settings: route intraperitoneal; summary of the method: as §3
# Mus musculus [22] = assay: Compound was administered orally to mice before increase in foot-pad thickness at a dose of 10 mg/kg; settings: route oral; summary of the method: as §3
# Mus musculus [23] = assay: Compound was administered orally to mice before increase in foot-pad thickness at a dose of 3 mg/kg; settings: route oral; summary of the method: as §3
# Mus musculus [24] = assay: Compound was administered orally to mice before increase in foot-pad thickness at a dose of 30 mg/kg; settings: route oral; summary of the method: as §3
# Mus musculus [25] = assay: Percent reduction in mice after oral administration 10 mg/kg; summary of the method: as §3
# Mus musculus [26] = assay: Percent reduction in mice after intraperitoneal administration 3 mg/kg; summary of the method: as §3
# Mus musculus [27] = assay: Percent reduction in mice after intraperitoneal administration of 30 mg/kg; summary of the method: as §3
# Mus musculus [28] = assay: Percent reduction in mice after oral administration 3 mg/kg; summary of the method: as §3
# Mus musculus [29] = assay: Percent reduction in mice after oral administration of 30 mg/kg; summary of the method: as §3
# Mus musculus [30] = assay: Percent reduction in mice after intraperitoneal administration 10 mg/kg; summary of the method: as §3
# Cavia porcellus [31] = organism: Cavia porcellus; assay: [3H]thymidine uptake was determined by liquid scintillation spectroscopy in compound 2 pretreated OVA pulsed Macrophages plus OVA (10 ug/mL); summary of the method: as §2
# Mus musculus [32] = assay: Compound was administered intraperitoneally to mice before increase in foot-pad thickness at a dose of 30 mg/kg; settings: route intraperitoneal; summary of the method: as §3
# Cavia porcellus [33] = organism: Cavia porcellus; assay: Inhibitory activity against [3H]thymidine uptake by cinnamyl 1-thioglycosides in guinea pig T cell proliferation; settings: Cavia porcellus, T-cell, 72 h; summary of the method: as §1
structure (smiles),measurement,setting,value
CCCC(=O)NCC1OC(SC/C=C/c2ccccc2)C(O)C(O)C1O (stereo not given),Activity,Cavia porcellus [1],85.8 Δcpm x10e-3
same,Activity,Cavia porcellus [2],68.4 Δcpm x10e-3
same,Activity,Cavia porcellus [3],45 Δcpm x10e-3
same,Activity,Cavia porcellus [4],0.07 Δcpm x10e-3
same,Activity,Cavia porcellus [5],0 Δcpm x10e-3
same,Activity,Cavia porcellus [6],0 Δcpm x 10^-3
same,Activity,Cavia porcellus [7],1.73 Δcpm x10e-3
OCC1OC(SC/C=C/c2ccccc2)C(O)C(O)C1O (stereo in doubt; 2),Delta cpm x10e-3,Cavia porcellus [8],27.8
same,Delta cpm x10e-3,Cavia porcellus [9],41.36
same,Activity,Cavia porcellus [1],82.4 Δcpm x10e-3
same,pIC50,Cavia porcellus [10],3.70
same,Activity,Cavia porcellus [2],95.9 Δcpm x10e-3
same,Activity,Cavia porcellus [3],63.6 Δcpm x10e-3
same,Activity,Cavia porcellus [4],0.18 Δcpm x10e-3
same,Activity,Cavia porcellus [5],0.04 Δcpm x10e-3
same,Activity,Cavia porcellus [6],0 Δcpm x 10^-3
same,Delta cpm x10e-3,Cavia porcellus [11],12.06
same,Delta cpm x10e-3,Cavia porcellus [12],14.5
same,Delta cpm x10e-3,Cavia porcellus [13],1.31
same,Delta cpm x10e-3,Cavia porcellus [14],1.16
same,Delta cpm x10e-3,Cavia porcellus [15],30.35
same,Delta cpm x10e-3,Cavia porcellus [16],14.2
same,Delta cpm x10e-3,Cavia porcellus [17],8.7
same,Delta cpm x10e-3,Cavia porcellus [18],1.89
same,Delta cpm x10e-3,Cavia porcellus [19],1.07
same,Activity,Mus musculus [20],2.46 mm x10
same,Activity,Mus musculus [21],7.3 mm x10
same,Activity,Mus musculus [22],0.82 mm x10
same,Activity,Mus musculus [23],0.85 mm x10
same,Activity,Mus musculus [24],0.82 mm x10
same,Reduction,Mus musculus [25],30%
same,Reduction,Mus musculus [26],0%
same,Reduction,Mus musculus [27],63%
same,Reduction,Mus musculus [28],27%
same,Reduction,Mus musculus [29],30%
same,Reduction,Mus musculus [30],56%
same,Delta cpm x10e-3,Cavia porcellus [31],18.94
same,Activity,Cavia porcellus [7],17.6 Δcpm x10e-3
same,Activity,Mus musculus [32],2.07 mm x10
OCC1OC(SCCCc2ccccc2)C(O)C(O)C1O (stereo not given),Activity,Cavia porcellus [1],72.8 Δcpm x10e-3
same,pIC50,Cavia porcellus [33],3.40
same,Activity,Cavia porcellus [2],70.3 Δcpm x10e-3
same,Activity,Cavia porcellus [3],59 Δcpm x10e-3
same,Activity,Cavia porcellus [4],0 Δcpm x10e-3
same,Activity,Cavia porcellus [5],34.2 Δcpm x10e-3
same,Activity,Cavia porcellus [6],18.5 Δcpm x 10^-3
same,Activity,Cavia porcellus [7],39.7 Δcpm x10e-3
OCC1OC(SC/C=C/c2ccccc2)C(O)C(O)C1O (stereo in doubt; 3),Activity,Cavia porcellus [1],80.3 Δcpm x10e-3
same,pIC50,Cavia porcellus [33],3.06
same,Activity,Cavia porcellus [2],75.3 Δcpm x10e-3
same,Activity,Cavia porcellus [3],66.7 Δcpm x10e-3
same,Activity,Cavia porcellus [4],42 Δcpm x10e-3
same,Activity,Cavia porcellus [5],62.7 Δcpm x10e-3
same,Activity,Cavia porcellus [6],38.4 Δcpm x 10^-3
same,Activity,Cavia porcellus [7],67.8 Δcpm x10e-3
